This passage reports IC50 and MIC results from ChEMBL document CHEMBL2150998, “Antibiotic and antimalarial quinones from fungus-growing ant-associated Pseudonocardia sp” (J Nat Prod, 2012).

Values after ≈ are worked out from the molar mass of the structure shown.

The subject of one assay is HepG2. Briefly: Cytotoxicity against human HepG2 cells after 2 days by CellTiter-Glo assay. Conditions: HepG2, 48 h. The class given is cell-based. Put shortly:
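HepG2 hepatoma cells were kept in DMEM with 10% FBS and 1% antibiotic–antimycotic (37 °C, 5% CO2). 15 000 cells/well were exposed in triplicate to compounds at 0–50 μg/mL with 1% DMSO final, 2 days at 37 °C. Viability was read by CellTiter-Glo luminescence. IC50 came from a standard inhibition dose–response fit, mean of two independent experiments.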
In the case of `COc1cccc2c1C(=O)c1ccc3c(c1C2=O)C(=O)C[C@](C)(O)C3`, the IC50 was greater than 100 µM.

`COc1cccc2c1C(=O)c1ccc3cc(C)cc(O)c3c1C2=O` registered an IC50 of 36.1 µM.

`COc1cccc2c1C(=O)c1ccc3cc(C)cc(O[C@@H]4O[C@H](C(=O)O)[C@@H](O)[C@H](O)[C@H]4O)c3c1C2O` (relative stereo) yielded an IC50 greater than 100 µM.

In the case of `COc1cccc2c1C(=O)c1ccc3cc(C)cc(O[C@@H]4O[C@H](C(=O)O)[C@@H](O)[C@H](O)[C@H]4O)c3c1C2=O` [PSEUDONOCARDONE B], the IC50 is greater than 100 µM.

Take `COc1cccc2c1C(=O)c1ccc3cc(C)c(O[C@@H]4O[C@H](C(=O)O)[C@@H](O)[C@H](O)[C@H]4O)c(O)c3c1C2=O` [PSEUDONOCARDONE C]: the IC50 is greater than 100 µM.

A further assay relates to Saccharomyces cerevisiae. Briefly: Antifungal activity against Saccharomyces cerevisiae after 24 hrs. The class given is functional.
Conditions: not given
In outline:
(§1)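 Overnight cultures at 30 °C in LB (E. coli, B. subtilis) or YPD (C. albicans, S. cerevisiae) were diluted to OD600 0.01. Compounds came from 5 mg/mL DMSO stocks, 2-fold serially diluted, at final 50 to 0.1 μg/mL. Growth ran 24 h at 30 °C with OD600 read-out. MIC was the lowest concentration giving <5% of maximum OD600. Assays were run in duplicate, with dynemicin A as positive control.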
In turn, `COc1cccc2c1C(=O)c1ccc3c(c1C2=O)C(=O)C[C@](C)(O)C3` gave an MIC greater than 50 µg/mL.

Take `COc1cccc2c1C(=O)c1ccc3cc(C)cc(O)c3c1C2=O`: the MIC is greater than 50 µg/mL.

Compound `COc1cccc2c1C(=O)c1ccc3cc(C)cc(O[C@@H]4O[C@H](C(=O)O)[C@@H](O)[C@H](O)[C@H]4O)c3c1C2O` (relative stereo) registered an MIC greater than 50 µg/mL.

In turn, `COC1=C(C(=O)O)[C@H](C)[C@@]23O[C@]24c2cc(O)c5c(c2N[C@H]3C#C/C=C\C#C[C@H]14)C(=O)c1c(O)ccc(O)c1C5=O` [DYNEMICIN A] had an MIC of 0.156 µg/mL (≈ 0.29 µM).

`COc1cccc2c1C(=O)c1ccc3cc(C)cc(O[C@@H]4O[C@H](C(=O)O)[C@@H](O)[C@H](O)[C@H]4O)c3c1C2=O` [PSEUDONOCARDONE B] registered an MIC greater than 50 µg/mL.

For the compound `COc1cccc2c1C(=O)c1ccc3cc(C)c(O[C@@H]4O[C@H](C(=O)O)[C@@H](O)[C@H](O)[C@H]4O)c(O)c3c1C2=O` [PSEUDONOCARDONE C], the minimal inhibitory concentration (MIC) is greater than 50 µg/mL.

The subject of the next assay is Bacillus subtilis. Briefly: Antibacterial activity against Bacillus subtilis 3610 after 24 hrs. Conditions: subsp. subtilis str. NCIB 3610, 24 h. The format is functional. Put shortly:
as §1
`COc1cccc2c1C(=O)c1ccc3c(c1C2=O)C(=O)C[C@](C)(O)C3` showed an MIC of 25 µg/mL (≈ 74.3 µM).

The compound `COc1cccc2c1C(=O)c1ccc3cc(C)cc(O)c3c1C2=O` gave an MIC of 3.13 µg/mL (≈ 9.83 µM). This MIC is about 8-fold lower than that of the compound before.

As for `COc1cccc2c1C(=O)c1ccc3cc(C)cc(O[C@@H]4O[C@H](C(=O)O)[C@@H](O)[C@H](O)[C@H]4O)c3c1C2O` (relative stereo), the MIC is greater than 50 µg/mL.

The compound `COC1=C(C(=O)O)[C@H](C)[C@@]23O[C@]24c2cc(O)c5c(c2N[C@H]3C#C/C=C\C#C[C@H]14)C(=O)c1c(O)ccc(O)c1C5=O` [DYNEMICIN A] registered an MIC of 0.00016 µg/mL (≈ 0.000298 µM).

Compound `COc1cccc2c1C(=O)c1ccc3cc(C)cc(O[C@@H]4O[C@H](C(=O)O)[C@@H](O)[C@H](O)[C@H]4O)c3c1C2=O` [PSEUDONOCARDONE B] displayed an MIC greater than 50 µg/mL.

The compound `COc1cccc2c1C(=O)c1ccc3cc(C)c(O[C@@H]4O[C@H](C(=O)O)[C@@H](O)[C@H](O)[C@H]4O)c(O)c3c1C2=O` [PSEUDONOCARDONE C] had an MIC greater than 50 µg/mL.

The test system of the next assay is Escherichia coli. Briefly: Antibacterial activity against Escherichia coli K12 after 24 hrs. The class given is functional. To be noted: K-12, 24 h. Put shortly:
as §1
In the case of `COc1cccc2c1C(=O)c1ccc3c(c1C2=O)C(=O)C[C@](C)(O)C3`, the MIC is greater than 50 µg/mL.

As to `COc1cccc2c1C(=O)c1ccc3cc(C)cc(O)c3c1C2=O`, the MIC was greater than 50 µg/mL.

For the compound `COc1cccc2c1C(=O)c1ccc3cc(C)cc(O[C@@H]4O[C@H](C(=O)O)[C@@H](O)[C@H](O)[C@H]4O)c3c1C2O` (relative stereo), the MIC was greater than 50 µg/mL.

On to `COC1=C(C(=O)O)[C@H](C)[C@@]23O[C@]24c2cc(O)c5c(c2N[C@H]3C#C/C=C\C#C[C@H]14)C(=O)c1c(O)ccc(O)c1C5=O` [DYNEMICIN A], for which the MIC is 0.313 µg/mL (≈ 0.582 µM).

`COc1cccc2c1C(=O)c1ccc3cc(C)cc(O[C@@H]4O[C@H](C(=O)O)[C@@H](O)[C@H](O)[C@H]4O)c3c1C2=O` [PSEUDONOCARDONE B] registered an MIC greater than 50 µg/mL.

`COc1cccc2c1C(=O)c1ccc3cc(C)c(O[C@@H]4O[C@H](C(=O)O)[C@@H](O)[C@H](O)[C@H]4O)c(O)c3c1C2=O` [PSEUDONOCARDONE C] displayed an MIC greater than 50 µg/mL.

The next assay deals with Plasmodium berghei. Briefly: Antiplasmodial activity against luciferase-expressing sporozoite of Plasmodium berghei ANKA infected in human HepG2 cells assessed as reduction of parasite load after 2 days. The format is functional, organism-based. Conditions: HepG2, 48 h. Put shortly:
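HepG2 cells (15 000/well, 384-well) were infected with 4000 luciferase-expressing P. berghei ANKA sporozoites, taken from infected Anopheles stephensi, with compounds in triplicate. Final DMSO was 1%, compounds 0–50 μg/mL, 2 days at 37 °C. Parasite load was read by Bright-Glo luminescence. IC50 came from a standard inhibition dose–response fit, mean of two independent experiments. Atovaquone was the positive control.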
Consider `COc1cccc2c1C(=O)c1ccc3c(c1C2=O)C(=O)C[C@](C)(O)C3`, for which the IC50 came out at 18.5 µM.

On to `COc1cccc2c1C(=O)c1ccc3cc(C)cc(O)c3c1C2=O`, for which the IC50 was determined as 3 µM.

For the compound `COc1cccc2c1C(=O)c1ccc3cc(C)cc(O[C@@H]4O[C@H](C(=O)O)[C@@H](O)[C@H](O)[C@H]4O)c3c1C2O` (relative stereo), the IC50 stood at 38 µM.

As for `COc1cccc2c1C(=O)c1ccc3cc(C)cc(O[C@@H]4O[C@H](C(=O)O)[C@@H](O)[C@H](O)[C@H]4O)c3c1C2=O` [PSEUDONOCARDONE B], the IC50 was determined as 50 µM.

`COc1cccc2c1C(=O)c1ccc3cc(C)c(O[C@@H]4O[C@H](C(=O)O)[C@@H](O)[C@H](O)[C@H]4O)c(O)c3c1C2=O` [PSEUDONOCARDONE C]: the half-inhibitory concentration (IC50) was greater than 100 µM.

The next assay concerns Candida albicans. Briefly: Antifungal activity against Candida albicans after 24 hrs. The format is functional.
Conditions: not given
In outline:
as §1
As to `COc1cccc2c1C(=O)c1ccc3c(c1C2=O)C(=O)C[C@](C)(O)C3`, the MIC is greater than 50 µg/mL.

With `COc1cccc2c1C(=O)c1ccc3cc(C)cc(O)c3c1C2=O`, the MIC was greater than 50 µg/mL.

The compound `COc1cccc2c1C(=O)c1ccc3cc(C)cc(O[C@@H]4O[C@H](C(=O)O)[C@@H](O)[C@H](O)[C@H]4O)c3c1C2O` (relative stereo) showed an MIC greater than 50 µg/mL.

On to `COC1=C(C(=O)O)[C@H](C)[C@@]23O[C@]24c2cc(O)c5c(c2N[C@H]3C#C/C=C\C#C[C@H]14)C(=O)c1c(O)ccc(O)c1C5=O` [DYNEMICIN A], for which the MIC is 0.156 µg/mL (≈ 0.29 µM).

`COc1cccc2c1C(=O)c1ccc3cc(C)cc(O[C@@H]4O[C@H](C(=O)O)[C@@H](O)[C@H](O)[C@H]4O)c3c1C2=O` [PSEUDONOCARDONE B] yielded an MIC greater than 50 µg/mL.

For the compound `COc1cccc2c1C(=O)c1ccc3cc(C)c(O[C@@H]4O[C@H](C(=O)O)[C@@H](O)[C@H](O)[C@H]4O)c(O)c3c1C2=O` [PSEUDONOCARDONE C], the MIC is greater than 50 µg/mL.

The term IC50 denotes the concentration needed to halve the response being measured. In general, MIC refers to the least concentration at which growth counts as inhibited. Read a low MIC as a more susceptible organism.
